Data reported in ChEMBL document CHEMBL1128505, “On the quantitative structure-activity relationships of meta-substituted (S)-phenylpiperidines, a class of preferential dopamine D2 autoreceptor ligands: modeling of dopamine synthesis and release in vivo by means of partial least squares regression” (1995).

How the values were obtained:
[1] = biological target: D(2) dopamine receptor (Rattus norvegicus) (UniProt P61169); experiment: Effect on extracellular DA levels in the striatal region of rat brain.; assay type: functional, tissue-based
D(2) dopamine receptor (Rattus norvegicus), sequence (P61169 whole entry): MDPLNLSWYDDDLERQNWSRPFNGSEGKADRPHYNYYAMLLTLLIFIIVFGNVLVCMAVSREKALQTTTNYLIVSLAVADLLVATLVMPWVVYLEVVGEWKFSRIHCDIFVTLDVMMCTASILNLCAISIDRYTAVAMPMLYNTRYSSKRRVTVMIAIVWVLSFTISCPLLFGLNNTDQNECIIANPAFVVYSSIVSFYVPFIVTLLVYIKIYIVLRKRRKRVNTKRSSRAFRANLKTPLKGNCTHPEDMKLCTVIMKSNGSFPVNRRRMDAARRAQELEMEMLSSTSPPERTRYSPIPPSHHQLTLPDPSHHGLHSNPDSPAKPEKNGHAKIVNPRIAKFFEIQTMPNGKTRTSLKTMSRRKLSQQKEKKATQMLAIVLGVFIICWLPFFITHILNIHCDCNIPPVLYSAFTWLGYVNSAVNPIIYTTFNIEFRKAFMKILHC
In short: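 Awake, freely moving rats; test compound injected subcutaneously, with dose varying by compound. Extracellular striatal DA measured by microdialysis, analysing perfusates collected from implanted probes. The value is the maximum DA level between 20 and 100 min after administration, expressed as percent of saline controls.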

[2] = biological target: D(2) dopamine receptor (Rattus norvegicus) (UniProt P61169); experiment: Effect on DOPA accumulation in limbic and striatal regions of reserpine-pretreated rat brains.; assay type: functional, tissue-based; conditions: Brain
[3] = system: Rattus norvegicus; experiment: The in vivo effect of the compound (sc,3.7uM/kg) on DOPA accumulation in limbic and striatal regions of the rat brain without reserpine pretreatment.; assay type: functional
In short: (§1)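 No reserpine pretreatment. Rats given test compound subcutaneously, then the decarboxylase inhibitor NSD 1015. L-DOPA accumulated in limbic and striatal brain tissue was measured. The value is the maximum effect, selected at a dose where the dose-response curve had reached maximum, expressed as percent of controls.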

[4] = system: Rattus norvegicus; experiment: The in vivo effect of the compound (sc injection, 107 umol/kg) on DOPA accumulation in limbic and striatal regions of reserpine-pretreated rat brains.; assay type: functional, Brain
In short: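 Rats pretreated with reserpine 18 h before subcutaneous test compound, then given the decarboxylase inhibitor NSD 1015. L-DOPA accumulation measured in limbic and striatal brain tissue. The value is the maximum effect, taken at a dose where the dose-response curve had reached maximum, expressed as percent of controls.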

[5] = system: Rattus norvegicus; experiment: In vivo effect on DOPA accumulation in limbic and striatal regions of the rat brain without reserpine pretreatment; assay type: functional, Limbic system; design: unit not given beside the values
[6] = system: Rattus norvegicus; experiment: The in vivo effect of the compound (sc injection, 50 umol/kg) on DOPA accumulation in limbic and striatal regions of reserpine-pretreated rat brains.; assay type: functional, Brain
[7] = system: Rattus norvegicus; experiment: The in vivo effect of the compound (sc,227uM/kg) on DOPA accumulation in limbic and striatal regions of the rat brain without reserpine pretreatment.; assay type: functional; in short: as §1
[8] = system: Rattus norvegicus; experiment: The in vivo effect of the compound (sc injection, 227 umol/kg) on DOPA accumulation in limbic and striatal regions of reserpine-pretreated rat brains.; assay type: functional, Brain

Compound | Activity [1] | DOPA accumulation [2] | also measured
CCCN1CCC[C@@H](c2cccc(C(C)=O)c2)C1 | 196 | 73 | –
CCCCN1CCC[C@@H](c2cccc(O)c2)C1 | – | – | DOPA accumulation [3]: 86; DOPA accumulation [4]: 22
CCCN1CCC[C@@H](c2cccc(C#N)c2)C1 | 411 | 105 | –
C=CCN1CCC[C@@H](c2cccc(C#N)c2)C1 | 593 | 85 | –
CCCN1CCC[C@@H](c2cccc(OC)c2)C1 | – | 66 | –
Oc1cccc([C@@H]2CCCN(CCc3ccccc3)C2)c1 | – | – | DOPA accumulation [3]: 37; DOPA accumulation [4]: 22
CCCN1CCC[C@@H](c2ccccc2)C1 | 543 | – | DOPA accumulation [5]: 140; DOPA accumulation [6]: 65
CN1CCC[C@@H](c2cccc(O)c2)C1 | – | – | DOPA accumulation [4]: 20; DOPA accumulation [7]: 51
CCCN1CCC[C@@H](c2cccc(C=O)c2)C1 | – | 83 | –
CCCN1CCC[C@@H](c2cccc(S(C)(=O)=O)c2)C1 | 293 | 95 | –
CCCN1CCC[C@@H](c2cccc(N)c2)C1 | – | 91 | –
CCCc1cccc([C@@H]2CCCN(CCC)C2)c1 | – | 62 | DOPA accumulation [5]: 190
CC(C)N1CCC[C@@H](c2cccc(O)c2)C1 | 56 | 18 | DOPA accumulation [5]: 47
Oc1cccc([C@@H]2CCCNC2)c1 | – | – | DOPA accumulation [7]: 44
C#Cc1cccc([C@@H]2CCCN(CCC)C2)c1 | 270 | – | –
CCN1CCC[C@@H](c2cccc(OS(=O)(=O)C(F)(F)F)c2)C1 | 143 | – | DOPA accumulation [5]: 286
CCCCN1CCC[C@@H](c2cccc(C#N)c2)C1 | – | – | DOPA accumulation [6]: 71
C=CCN1CCC[C@@H](c2ccccc2)C1 | 364 | – | –
CCCCN1CCC[C@@H](c2cccc(OS(=O)(=O)C(F)(F)F)c2)C1 | – | – | DOPA accumulation [5]: 234
CCCN1CCC[C@@H](c2cccc(O)c2)C1 [PRECLAMOL] | 400 | – | DOPA accumulation [8]: 30
CCCN1CCC[C@@H](c2cccc(Br)c2)C1 | 372 | 101 | –
CCCN1CCC[C@@H](c2cccc(CC#N)c2)C1 | – | 57 | –
CCCN1CCC[C@@H](c2cccc(OS(C)(=O)=O)c2)C1 | 239 | 92 | DOPA accumulation [5]: 249
CN1CCC[C@@H](c2cccc(OS(=O)(=O)C(F)(F)F)c2)C1 | – | – | DOPA accumulation [5]: 157
CCCN1CCC[C@@H](c2cccc(-c3ccsc3)c2)C1 | 106 | – | –
CCCN1CCC[C@@H](c2cccc(SC)c2)C1 | – | – | DOPA accumulation [6]: 92
CCC(C)N1CCC[C@@H](c2cccc(C#N)c2)C1 (some centres not stated) | 282 | – | –
CCCN1CCC[C@@H](c2cccc(CO)c2)C1 | 191 | 50 | –
CCN1CCC[C@@H](c2cccc(C#N)c2)C1 | 223 | – | –
